# Hits are enriched below; roughly 1.5% of the tested compounds scored in any of these assays.
# zVAD death inh: blocks zVAD induced death of L929 cells | AID 1377 | L929 zVAD necroptosis rescue, ATP luminescence, 24 h; with zVAD 60 µM | viability rescue, % at 10 µM | 0.38% of 220,000 active;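 active = activation, scaled between plate controls, above about 75%, limit read from the data; inactive = activation under that limit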;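 also: 0% = zVAD with DMSO and 100% = DMSO alone without zVAD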
# TbHK1 inh: blocks Trypanosoma brucei hexokinase 1 activity; 0.11% of 220,000 active; recombinant TbHK1, G6PDH-coupled NADH A340; inhibition, % at 10 µM;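 active = inhibition of 50% or more in the single-dose primary screen; inactive = inhibition below 50%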
# TNF death inh: blocks TNF-alpha induced death of Jurkat FADD-/- cells; Jurkat FADD-/- TNF necroptosis rescue, ATP luminescence, 24 h; 0 = TNF only, 100 = no-TNF cells; activation (protection from cell death), % at 10 µM; 0.068% of 220,000 active; AID 463075;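 active = activation, meaning protection from cell death, of at least 50% relative to plate controls; inactive = activation below 50%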;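 also: necroptosis triggered by 40 ng/mL TNF-alpha added together with compound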
# Dynein cargo inh: dynein cargo transport inhibition; z-score, hits read low; 0.47% of 220,000 active; 3617.4 mouse cells, GR-EGFP nuclear translocation imaging; test concentration mostly 20 µM; stimulated with dexamethasone, 1 µM; hits give low values; AID 1381;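 active = plate z-score of nuclear minus cytoplasmic receptor signal below a set negative limit, without overly bright fluorescence or cell loss, cut at about -3.5 in these data, passing the limit was not always enough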;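 also: z-score of nuclear minus cytoplasmic ring GR-EGFP intensity difference per well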
#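 medium = tetracycline-free induction medium containing charcoal-stripped FBS | also added = 1.0 µM final dexamethasone stimulus | schedule = 48 h induction, 1 h compound, 30 min dex at 37 °C | technique = fixed, Hoechst-stained cells imaged at 10x for EGFP | measure = GR-EGFP nuclear translocation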
# S1P4 agonist: agonists of human S1P4 receptor; O95977; S1P4-expressing cell line, agonist reporter assay; activation, % at 4.98 µM; 0.35% of 220,000 active; AID 1509; in the data active = activation above about 11%;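 also: 0% = DMSO vehicle and 100% = reference agonist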
# Target sequence (O95977 whole entry, looked up): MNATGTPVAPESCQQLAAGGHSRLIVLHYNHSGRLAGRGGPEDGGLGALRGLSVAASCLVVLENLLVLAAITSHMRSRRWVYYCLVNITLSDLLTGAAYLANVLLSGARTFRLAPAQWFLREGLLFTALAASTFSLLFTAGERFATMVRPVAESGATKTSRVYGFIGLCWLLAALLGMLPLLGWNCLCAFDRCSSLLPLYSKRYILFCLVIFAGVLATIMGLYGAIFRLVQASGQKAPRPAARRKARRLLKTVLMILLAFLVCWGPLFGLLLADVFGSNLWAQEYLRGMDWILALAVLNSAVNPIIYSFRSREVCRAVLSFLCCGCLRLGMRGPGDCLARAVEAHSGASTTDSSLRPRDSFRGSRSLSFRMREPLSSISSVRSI
# S1P4 antagonist: blocks the human S1P4 receptor | AID 1510 | 0.26% of 220,000 active | inhibition, % at 4.98 µM | O95977 | S1P4-expressing cells, antagonist mode, reporter read-out; in the data active = inhibition above about 29%;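 also: 0% = wells stimulated with agonist and 100% = vehicle wells without agonist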
# zVAD necrop conf: confirmed blocker of zVAD induced death in L929 cells | shares compounds with zVAD death inh | L929 zVAD-induced necroptosis rescue, ATP luminescence, 24 h | activation (protection from necroptosis), % at 10 µM | 16% of 760 active | AID 463117;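 active = mean protection from necroptosis of at least 50% over duplicate tests; inactive = mean protection below 50%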;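 also: 0% = cells with zVAD alone and 100% = vehicle cells without zVAD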
# * marks the source's active call; other numbers are inactive results; · = no result given.
SMILES,zVAD death inh,TbHK1 inh,TNF death inh,Dynein cargo inh,S1P4 agonist,S1P4 antagonist,zVAD necrop conf
O=C(O)c1ccc(/C=N/Nc2ccc(C(F)(F)F)cn2)cc1,88*,-29,58*,0.4,-1,0,12
CCCCCCN(C(=O)CCCCCN1C(=O)NC(c2ccc(C3CCCCC3)cc2)C(C(=O)OCc2ccccc2)=C1C)C(C(=O)NCCCC)c1ccc(OCC(=O)OC)c(C(=O)OC)c1 (configuration not stated),2,-11,-2,0.4,·,·,·
COc1cccc(/C=N/NC(=O)NC2CCCCC2)c1O,3,0,7,-0.36,2,-9,·
COc1ccccc1NS(=O)(=O)c1cccc(C(=O)N/N=C(\C)c2ccc(-n3ccnc3)cc2)c1,76*,-6,2,-0.41,-2,-17,38
Cc1ccc(C)c(C2=NNC(=NCc3ccccc3)SC2)c1,77*,-11,95*,0.99,2,-13,25
Cc1nnc(SCC(=O)NC23CC4CC(CC(C4)C2)C3)s1,1,-5,1,0.16,0,-5,·
Cc1ccc(Nc2nnc(SCC(=O)c3ccc(Br)s3)s2)c(C)c1,4,6,1,0.6,-1,-10,·
O=C(/C=C/c1ccccc1[N+](=O)[O-])N1CCN(c2ccc(F)cc2)CC1,22,-4,2,0.058,2,9,·
O=C1N/C(=N\N=C\c2ccc3ncccc3c2)SC1Cc1ccc(SC(F)F)cc1 (configuration not stated),1,-30,2,-0.97,0,-19,·
CC(=O)C1=C(C)NC(SCC(=O)Nc2nccs2)=C(C#N)C1c1ccccc1Cl (configuration not stated),82*,9,15,0.3,-1,-5,3
COc1cc2[nH]c3c(Cl)ncnc3c2cc1OC,77*,-13,2,-0.39,0,-22,13
CC1CCc2c(sc(NC(=S)NC(=O)c3ccccc3)c2C#N)C1 (configuration not stated),0,-17,1,-1.4,0,-10,·
O=C(/C=C/c1ccc2ccccc2n1)N1CCN(S(=O)(=O)c2ccccc2F)CC1,84*,-21,2,-1.5,3,-10,5
O=C(CN1C(=O)C2CCCCC2C1=O)N1CCN(c2ccc(F)cc2)CC1 (configuration not stated),14,-2,1,-0.44,-3,-18,·
CCC(=O)n1nc(-c2ccc(OC)cc2)nc1NCc1cccs1,76*,-3,2,0.044,1,-11,0
CCOc1ccc2nc(NC(=O)C3CCN(S(=O)(=O)c4cnc[nH]4)CC3)sc2c1,83*,3,0,-0.67,-2,-25,10
COc1ccc(C(CC(=O)NCc2ccccc2)C(C)C)cc1 (configuration not stated),0,-2,0,0.046,-1,-2,·
CC(C)CCC(C(=O)O)C(C)CC(=O)NC1CCCCC1 (configuration not stated),0,-4,-1,0.067,-3,-22,·
CC1(Cc2ccc3c(c2)OCO3)NC(=O)NC1=O (configuration not stated),102*,-1,17,-0.43,-1,-7,59*
Cc1nc2nc(SCC(=O)c3ccc([N+](=O)[O-])cc3)[nH]c2cc1Br,90*,-1,0,0.3,2,-15,1
O=S(=O)(/N=C(\Sc1ccccc1)c1ccccc1)c1ccc(Cl)cc1,0,7,-8,-2.8,1,3,·
COCC(=O)n1nc(-c2ccccc2)nc1NCc1ccccc1,86*,-4,5,1.6,-2,-7,1
NC(=O)C(C(=O)/C=C/c1ccc(Cl)cc1)=C1SCCS1,82*,-39,13,-1.2,1,-15,1
CCOC(=O)c1ccc2[nH]c3c(c2c1)CCCC3C(=O)OCC (configuration not stated),75*,2,3,0.27,-1,2,29
O=c1nc2cccc3c2=c(/c1=C(\O)c1ccccc1)c1ccccc1c3=O,80*,-8,3,0.95,-1,-5,0
